Source: PubChem (Sanford-Burnham Center for Chemical Genomics)
An excerpt weighted towards active compounds, which were near 0.77% of everything screened.
mIAP act – mouse IAP activation; activation factor at 10 µM; hit rate 0.24% among 330,000; muIAP, CDP-Star luminescence, 30 min; stronger effect = higher value; 1 = vehicle-only enzyme signal, 0 = enzyme-free wells;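 active = activation factor of at least 2 at 20 µM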
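Assay system: mouse IAP enzyme / Compound: DMSO-dissolved test compounds / Timing: 30 min, room temperature / Measured by: luminescence from enzymatic CDP-Star hydrolysis / Control set: DMSO-only wells, enzyme-free buffer wells as negative control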
hIAP activ – increases human intestinal alkaline phosphatase activity. purified human IAP, CDP-Star luminescence, 30 min; stronger effect = higher value; 1 = vehicle-only enzyme, 0 = enzyme-free background. AID 2524. hit rate 0.16% among 330,000. activation factor at 10 µM. P09923;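 active = activation factor of the enzyme at least 2-fold when tested at 20 µM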
Target sequence (P09923 whole entry, looked up): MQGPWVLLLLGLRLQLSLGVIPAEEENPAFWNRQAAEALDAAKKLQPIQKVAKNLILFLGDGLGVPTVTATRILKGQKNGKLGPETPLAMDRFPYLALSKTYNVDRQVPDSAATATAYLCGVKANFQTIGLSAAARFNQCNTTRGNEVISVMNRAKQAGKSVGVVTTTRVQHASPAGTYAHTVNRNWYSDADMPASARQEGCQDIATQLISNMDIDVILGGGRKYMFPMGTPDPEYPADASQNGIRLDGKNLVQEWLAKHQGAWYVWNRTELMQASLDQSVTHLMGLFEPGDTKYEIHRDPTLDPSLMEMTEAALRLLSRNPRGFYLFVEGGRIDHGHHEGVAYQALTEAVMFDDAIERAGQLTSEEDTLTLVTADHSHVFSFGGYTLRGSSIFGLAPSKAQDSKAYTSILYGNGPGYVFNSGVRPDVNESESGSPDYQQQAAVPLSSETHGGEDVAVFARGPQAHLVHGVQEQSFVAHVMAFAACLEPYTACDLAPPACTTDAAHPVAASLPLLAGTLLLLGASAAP
mIAP inh – blocks mouse intestinal alkaline phosphatase. purified mouse IAP, CDP-Star luminescence, 30 min. inhibition, % at 10 µM. hit rate 0.2% among 330,000;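 active = inhibition of at least 40% at 10 µM in the primary screen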
bIAP act – intestinal alkaline phosphatase (bovine) activation; activation factor at 20 µM; purified bovine IAP, CDP-star luminescence, 30 min; stronger effect = higher value; fold of DMSO-control signal, blank-subtracted; hit rate 0.17% among 200,000; AID 1016;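 active = activation factor of 2 or more at 20 µM, a signal rise over negative controls twice the positive control's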
bIAP inh – intestinal alkaline phosphatase (bovine) inhibition. purified bovine IAP, CDP-star luminescence, 30 min. inhibition, % at 20 µM. 190,000 tested, under 10 active;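 active = over 50% inhibition of intestinal alkaline phosphatase at 20 µM in the single-dose screen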
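System: purified bovine intestinal alkaline phosphatase (IAP) enzyme; Input: IAP diluted 1/65,000,000 in the well; Measured by: CDP-star luminescence signal; Compound dosing: 20 µM single dose; Incubation: 30 min reaction at room temperature.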
hIAP inh – blocks human intestinal alkaline phosphatase | P09923 | purified IAP, CDP-Star luminescence, 30 min | inhibition, % at 10 µM | hit rate 0.12% among 330,000 | AID 2544;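 active = inhibition reaching a set limit with compound at 10 µM in the primary screen, cut at about 35% in these data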
mIAP inh confirm – mouse IAP inhibition confirmation | shares compounds with mIAP inh | purified mouse IAP, CDP-Star luminescence, 30 min | inhibition, % at 10 µM | hit rate 4.7% among 11,000 | AID 434971;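 active = inhibition of at least 40% at 10 µM in either of the two replicates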
Large screens that a line does not name were inactive (follow-up assays come after a bar, where shown).

O=C(NCCN1CCCC1)c1ccc2c(c1)N(Cc1ccccc1)C(=O)c1ccccc1S2(=O)=O	none (no result: bIAP act, bIAP inh)
CC(C)c1ccc(NC(=O)[C@H](NC(=O)[C@@H]2Cc3ccccc3CN2)c2ccccc2)cc1	none (no result: bIAP act, bIAP inh)
O=C(Nc1ccc(NC(=O)c2ccc(Cl)c(S(=O)(=O)N3CCOCC3)c2)cc1)c1ccccc1	none (no result: bIAP act, bIAP inh)
Brc1ccc2[nH]c3c(NCc4ccccn4)ncnc3c2c1	none (no result: bIAP act, bIAP inh)
CCCC1=NN2C(=N)/C(=C\c3ccc(SCc4ccco4)o3)C(=O)N=C2S1	mIAP inh 57 | mIAP inh confirm 70
O=C(Nc1ccc(Cl)c(C(F)(F)F)c1)NC1CC2CCCC(C1)N2Cc1ccccc1 (configuration not stated)	mIAP act 8.9, bIAP act 2.3 | mIAP inh confirm inactive
COCCCNC(=S)Nc1ccccc1C	none
CC(C)C(C)NC(=O)COn1nnc2ccc(S(=O)(=O)N3CCOCC3)cc21 (configuration not stated)	none (no result: bIAP act, bIAP inh)
COc1ccc(NC(=O)Nc2ccc(F)c(Cl)c2)cc1	none
CC[n+]1c(/C=C/N(C)c2ccccc2)oc2ccc(Cl)cc21	none
CC(C)(C)c1ccc(O)c(N=Cc2cc3c(cc2[N+](=O)[O-])OCO3)c1	mIAP inh 42 (no result: bIAP act, bIAP inh) | mIAP inh confirm 49
Cc1cc(O)c(N=Cc2cc3c(cc2[N+](=O)[O-])OCO3)cc1C	mIAP inh 50.8 (no result: bIAP act, bIAP inh) | mIAP inh confirm 59.9
N#CC1=C2SCN(c3ccc(F)cc3)CN2C(=O)CC1c1cccc(F)c1 (configuration not stated)	mIAP inh 60.4 | mIAP inh confirm 59.3
COc1cc2c(ccc3cc(OC)c(OC)c(O)c32)cc1O	mIAP inh 50 (no result: bIAP act, bIAP inh) | mIAP inh confirm 58
Cc1ccc(S(=O)(=O)N2CCC(C(=O)N3CCCC3C(=O)N[C@@H](CC(C)C)C(=O)NCC(N)=O)CC2)cc1 (some centres not stated)	none (no result: bIAP act, bIAP inh)
C#CCOCCOCCOCCNc1nc(N2CCN(C(=O)CCCCCCCCCCNC(=O)Cn3cc(C[C@@H](C)O)nn3)CC2)nc(N2CCN(C(=O)CCCCCCCCCCNC(=O)[C@H](CCCN=C(N)N)n3cc(C[C@@H](C)CC)nn3)CC2)n1	mIAP act 4.91 (no result: bIAP act, bIAP inh) | mIAP inh confirm inactive
CCCCCCNC(=O)CCCCCNS(=O)(=O)c1ccc(Br)cc1	none
O=C(O)c1ccc2nc(-c3ccco3)c(-c3ccco3)nc2c1	mIAP inh 47.7 | mIAP inh confirm 65.9
O=C(NC1CCS(=O)(=O)C1)c1cccc(Cl)c1 (configuration not stated)	none (no result: bIAP act, bIAP inh)
Cc1ccc(NC(=S)NCCN(C2CCCCC2)C2CCCC2)cc1	none (no result: bIAP inh)
CCc1nnc(NC(=O)CSc2sc3c(O)cc(=O)[nH]c3c2C#N)s1	mIAP inh 44.4 (no result: bIAP act, bIAP inh) | mIAP inh confirm 64.7
N#CC(C#N)=C1C=C2C=C(N3CCCCC3)CCC2CC1 (configuration not stated)	none (no result: mIAP act, hIAP activ, mIAP inh, hIAP inh)
C#CCOCCOCCOCCNc1nc(N2CCN(C(=O)CCCCCCCCCCNC(=O)[C@H]([C@@H](C)CC)n3cc(CCCCN=C(N)N)nn3)CC2)nc(N2CCN(C(=O)CCCCCCCCCCNC(=O)[C@H](CCCN=C(N)N)n3cc(C[C@@H](C)CC)nn3)CC2)n1	mIAP act 4.4 (no result: bIAP act, bIAP inh) | mIAP inh confirm inactive
C/C(CC(=O)Nc1ccc2ccccc2c1)=N\NC(=O)c1cnccn1	none
c1coc(-c2nnc(-c3ccco3)nn2)c1	mIAP inh 71 (no result: bIAP act, bIAP inh) | mIAP inh confirm 81
Cc1ccc(NC(=S)NCc2ccccc2)cc1S(=O)(=O)N1CCCCC1	mIAP act 5.81 | mIAP inh confirm inactive
O=C(Nc1ccccc1)Nc1nc(-c2ccccc2)cs1	none (no result: bIAP act, bIAP inh)
Cc1cc(C)c(S(=O)(=O)Nc2ccc(O)cc2)cc1C	none
CC(C)=CCc1c(O)c(CC=C(C)C)c2c(c1O)-c1cc(O)c(O)cc1CC2	mIAP inh 62 (no result: bIAP act, bIAP inh) | mIAP inh confirm 60
O=C(NNC(=O)C1CCCCC1)c1ccco1	none
Fc1ccc2[nH]c3c(NCc4ccccc4)ncnc3c2c1	mIAP act 2.73 (no result: bIAP act, bIAP inh) | mIAP inh confirm inactive
CC(Cc1ccc(O)c(O)c1)C(C)Cc1ccc(O)c(O)c1 (configuration not stated)	mIAP inh 58.3 (no result: bIAP act, bIAP inh) | mIAP inh confirm 50.6
S=C(NCCC(c1ccccc1)c1ccccc1)Nc1cccc(Cl)c1	mIAP act 4.1 | mIAP inh confirm inactive
CC1CCCC(C)N1C(=O)COC(=O)c1ccc(S(=O)(=O)N(C)c2ccccc2)cc1 (configuration not stated)	none (no result: bIAP act, bIAP inh)
COc1ccc(CCNC(=O)c2ccc(CNc3c(N4CCOCC4)c(=O)c3=O)cc2)cc1OC	none
COc1ccc(OC)c(NC(=S)NCc2ccccc2OC)c1	none
N#CC1=C(N)C2=C(N3CCCCC3)CCCC2C1(C#N)C#N (configuration not stated)	none (no result: bIAP inh) | mIAP inh confirm 40.2
C#CCOCCOCCOCCNc1nc(N2CCN(C(=O)CCCCCCCCCCNC(=O)[C@H](CCCN=C(N)N)n3cc(C[C@@H](C)CC)nn3)CC2)nc(N2CCN(C(=O)CCCCCCCCCCNC(=O)[C@@H]([C@H](C)CC)n3cc(CCCCCN)nn3)CC2)n1	mIAP act 5.6 (no result: bIAP act, bIAP inh) | mIAP inh confirm inactive
COc1ccc(C(=O)NCCCNC(=O)c2ccc(C)nc2)cc1	none (no result: bIAP act, bIAP inh)
c1coc(CNc2nc(-c3cccs3)cs2)c1	mIAP inh 45.1 | mIAP inh confirm 48.8
CC(C)CC(C(=O)Nc1cccc(O)c1)N1C(=O)c2ccccc2C1=O (configuration not stated)	none (no result: bIAP act, bIAP inh)
O=C(NCc1cccs1)Nc1cccc(Cl)c1	none (no result: bIAP act, bIAP inh)
